ASAP1 GAP inh = blocks human ASAP1-stimulated Arf1 GTP hydrolysis; GDP FP detection; AID 624377; inhibition, % at 16.5 µM; 0.19% of 360,000 active; Q9ULH1; in the data active means inhibition above about 25%;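 further: 0% = vehicle with enzyme and substrate and 100% = no enzyme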
Target sequence (Q9ULH1 325-724 limits assumed): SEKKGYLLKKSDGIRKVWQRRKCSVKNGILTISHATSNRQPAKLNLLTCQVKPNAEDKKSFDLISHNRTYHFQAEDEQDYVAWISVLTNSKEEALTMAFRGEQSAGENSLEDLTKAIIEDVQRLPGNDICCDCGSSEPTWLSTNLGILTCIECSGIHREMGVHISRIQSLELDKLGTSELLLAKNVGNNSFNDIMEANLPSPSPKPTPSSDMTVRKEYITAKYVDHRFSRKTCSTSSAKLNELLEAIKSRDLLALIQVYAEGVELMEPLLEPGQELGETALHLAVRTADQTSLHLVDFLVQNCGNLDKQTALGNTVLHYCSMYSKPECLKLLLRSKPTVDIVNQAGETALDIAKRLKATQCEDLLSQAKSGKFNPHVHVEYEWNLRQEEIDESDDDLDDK
LANA-H2B inh = blocks KSHV LANA binding to histone H2A/H2B | 0.6% of 320,000 active | cell-free LANA-H2A/H2B peptide, fluorescence polarization | Q9QR71 | AID 2629 | inhibition, % (test concentration not listed); in the data active means inhibition mostly above about 10%, no sharp cut-off; inactive means mostly below about 6.7%
proCasp3 act = activates human procaspase-3 | activation, % at 8.5 µM | 0.11% of 330,000 active | recombinant procaspase-3 D3A, Ac-DEVD-pNA absorbance 405 nm;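 active means activation above the mean of all tested compounds plus 3 SD, cut at about 21% in these data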;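 further: 0% = DMSO alone and 100% = DMSO wells spiked with extra 5 µM PC-3 D3A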
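Test system: Procaspase-3 D3A mutant, all three cleavage aspartates alanine | Dosing: Single dose, 8.5 µM nominal compound, 0.8% DMSO | Schedule: 1 h preincubation, 2 h reaction | Technique: 405 nm absorbance of p-nitroaniline, reads at 0 and 120 min | Repeats: One well per compound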
ARFGAP1 inh = inhibits rat ARF GTPase activating protein 1 | Q62848 | Arfgap1-stimulated ARF1 GTP hydrolysis, GDP FP detection | inhibition, % at 16.5 µM | 0.26% of 360,000 active | AID 651572;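 active means inhibition above a per-plate limit, mean inhibition of low control wells plus 3 SD, cut at about 25% in these data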;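 further: 0% = DMSO wells with enzyme and 100% = wells lacking Arfgap1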
Target sequence (Q62848 1-136 limits assumed): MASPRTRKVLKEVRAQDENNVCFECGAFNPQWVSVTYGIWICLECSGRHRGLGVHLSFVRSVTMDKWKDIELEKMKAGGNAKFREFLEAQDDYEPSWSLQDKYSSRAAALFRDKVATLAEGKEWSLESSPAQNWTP
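System: truncated rat Arfgap1 GAP domain / Benchmarks: high control wells lacking Arfgap1, low control full reaction with DMSO / Times: compound-enzyme preincubation 20 min, reaction 120 min, detection 60 min, 25 °C / Repeats: one replicate per compound / Also added: human ARF1(Δ1-17)-GTP substrate / Measured by: Tracer-displacement fluorescence polarization with EDTA stop, 620/688 nm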
CR mimetic SO = caloric restriction mimetics inhibiting age-related superoxide in yeast | 0.18% of 330,000 active | S. cerevisiae aged cells, superoxide DHE fluorescence; hits give low values | superoxide response (% of plate mean), % at 10 µM;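 active means superoxide response under a set limit, about three screen SD below normal, cut at about 65% in these data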;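 further: yeast aged for seven days with compound at 30 °C before DHE staining; 100% = average MFI of all compound-treated wells on the plate with controls excluded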
proCasp7 act = counter-screen for procaspase-3 activators: activators of human procaspase-7 | P55210 | recombinant procaspase-7, Ac-DEVD-pNA absorbance 405 nm; D23A/D198A/D206A triple mutant, cannot self-cleave; scale: DMSO 0, 5 µM enzyme 100 | 0.093% of 330,000 active | activation, % at 8.5 µM | AID 463210;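 active means percent activation above the screen-wide mean plus 3 SD, cut at about 25% in these data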
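Test system: Procaspase-7 triple mutant (PC-7 D3A). Also added: Ac-DEVD-pNA substrate, 400 µM as added. Schedule: 1 h enzyme–compound preincubation and 2 h substrate reaction, both 25 °C. Signal: p-Nitroaniline absorbance at 405 nm, read at 0 and 120 min. Control set: low DMSO alone, high DMSO plus 5 µM PC-7.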
ASAP1 GAP conf = confirmation of human ASAP1 inhibitors; shares compounds with ASAP1 GAP inh; ASAP1-stimulated Arf1 GTPase, GDP fluorescence polarization; inhibition, % at 16.5 µM; 37% of 620 active; AID 624431;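 active means mean inhibition over triplicates exceeds the hit threshold derived for the earlier primary screening run, cut at about 25% in these data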
Active calls of the source: *; . = no result given. In the library only some 1.2% were active in any assay of this set; here they are far more common.

SMILES	ASAP1 GAP inh	LANA-H2B inh	proCasp3 act	ARFGAP1 inh	CR mimetic SO	proCasp7 act	ASAP1 GAP conf
CC(C)OCCCNC(=O)CN1C(=O)COc2ccc(S(=O)(=O)N3CCCCCC3)cc21	-9.0	.	1.1	-8.0	90.0	3.5	.
O=C(NCC(c1ccccc1)N1CCCC1)C1CCN(C(=O)Nc2ccccc2)CC1 (stereo not drawn)	8.6	.	.	-8.4	.	.	.
COc1ccc(Oc2cn[nH]c2-c2ccc(O)cc2O)cc1	16.3	1.7	4.7	15.6	91.6	4.3	.
CCN(CC)C(=O)CCSc1nnc(-c2ccncc2)o1	-4.1	-3.0	-5.3	-3.0	100.0	10.0	.
CC(Oc1ccccc1)C(=O)N1CCC2(CC1)Oc1ccc(F)cc1C(=O)C21CC(c2cccnc2)=NO1 (stereo not drawn)	25.8*	2.3	5.0	15.3	91.3	-4.9	4.7
O=C([C@H]1O[C@@H](n2ccc(=O)[nH]c2=O)[C@H](O)[C@@H]1O)N1CCC(F)(F)CC1	2.5	.	.	-3.5	.	.	.
COc1ccc(C(=O)CSc2nc(=O)n(Cc3cccnc3)c3c2CCC3)cc1	25.9*	.	.	12.8	.	.	1.8
COc1ccc2cc(C(=O)Nc3ccc(Cl)cc3)sc(=O)c2c1OC	55.9*	-0.3	12.3	12.8	106.1	4.3	55.9*
CCOc1ccc2[nH]c(C(=O)N/N=C/c3cc(OC)c(OC)c(OC)c3)cc2c1	27.3*	1.2	3.6	20.5	99.1	-3.7	50.7*
CN(C)c1ccc(/C=C/c2ccc3c4ccccc4ccc3[n+]2-c2ccccc2)cc1	86.5*	.	.	123.3*	.	.	95.2*
NC1=NN(c2c(Cl)cc(Cl)cc2Cl)C(=O)C1	25.8*	.	.	-4.9	.	.	6.4
CCc1cccc2c(C(=O)CN3C(=O)NC(C)(c4cccc5ccccc45)C3=O)c[nH]c12 (stereo not drawn)	31.9*	-3.4	-2.6	14.1	110.0	2.3	28.4*
C=CCNC(=O)/C(=C\c1ccc(OC)cc1)NC(=O)c1ccc([N+](=O)[O-])cc1	3.3	-8.1	1.9	7.8	100.3	8.0	.
CC(C)C[C@@H](CNC(=O)OC(C)(C)C)NC(=O)c1nc[nH]c1C(=O)N[C@@H](CC(C)C)C(=O)CNC[C@H](CC(C)C)NC(=O)c1nc[nH]c1C(=O)N[C@@H](Cc1c[nH]c2ccccc12)C(=O)OC(C)(C)C	32.1*	-0.6	-4.8	9.8	101.1	12.3	18.8
COc1cccc2sc3ccc(NCCC4CCCN4C)cc3c(=O)c12 (stereo not drawn)	18.8	-2.5	0.8	7.9	99.2	-6.1	.
c1ccc(-c2cc(-c3nnc4n3N=C(c3ccc5ccccc5c3)CS4)[nH]n2)cc1	25.2*	-1.8	6.7	11.4	102.5	-1.5	11.5
CCC(NC(=O)c1oc2ccccc2c1COC)c1ccc(OC)cc1 (stereo not drawn)	14.4	4.2	9.4	7.8	102.1	0.7	.
COc1ccc2oc(=O)c(-c3csc(Nc4cccc(O)c4)n3)cc2c1	31.6*	-0.7	-23.3	17.0	103.5	-21.5	47.8*
Cc1ccc(Sc2ncccc2O)cc1	-9.7	-5.5	-8.9	-4.7	83.8	-1.4	.
CC(C)c1ccc(OCC(=O)Nc2ccc(S(=O)(=O)Nc3ccccn3)cc2)cc1	24.7*	-0.5	4.0	4.2	95.8	3.2	-3.9
N#Cc1c(-c2ccc(Cl)cc2)ccn2nc(C3CCCCC3)nc12	26.9*	-1.7	3.5	0.4	97.4	-3.4	5.3
Oc1ccc(Cl)cc1-c1cc(-c2cccc(Br)c2)n[nH]1	27.7*	1.0	-2.0	19.9	120.7	11.5	27.0*
Cc1cc(OCC(=O)OCC(=O)NCc2ccco2)ccc1Cl	1.2	7.8	3.9	-0.5	118.1	4.9	.
CC(C)N(C(=O)c1nn(C)c2c1CSc1ccccc1-2)C1CCCCC1	-0.3	5.1	-4.3	5.8	115.7	-8.5	.
OCn1c2ccccc2c2ccccc21	-14.3	3.5	6.3	5.6	97.4	0.1	.
SMILES	ASAP1 GAP inh	LANA-H2B inh	proCasp3 act	ARFGAP1 inh	CR mimetic SO	proCasp7 act	ASAP1 GAP conf
CCCC(c1nnnn1CS(=O)(=O)c1ccc(C)cc1)N1CCN(C2CCCC2)CC1 (stereo not drawn)	-2.7	-4.5	-0.9	2.1	99.0	2.1	.
Cc1cc(C)c(O)c(C2(O)C(=O)c3ccccc3C2=O)c1	-4.1	6.5	16.0	-15.4	99.0	3.6	.
S=C(c1ccc[nH]1)N1CCOCC1	-6.0	-1.9	9.2	15.7	98.3	15.8	.
COc1ccccc1C(=O)O/N=C1/CCCc2c1ccc(OC)c2[N+](=O)[O-]	-15.1	-0.6	0.7	-9.8	129.5	-0.6	.
CNc1ccc(/C=C(\CCC(=O)O)c2nc3ccccc3s2)cc1[N+](=O)[O-]	29.6*	2.7	-5.0	2.5	110.1	-3.2	52.4*
Cc1ccccc1C(=O)N1CCN(c2ccccn2)CC1	-10.0	-1.5	-5.7	4.9	102.0	5.7	.
CC(/C=N/NC(=O)c1nnn(-c2nonc2N)c1C(C)C)=C\c1ccccc1	28.8*	3.0	11.8	13.7	84.2	3.3	11.9
COc1cc2sc(-c3ccc(S(C)(=O)=O)cc3)c(C#CCO)c2cc1OC	30.2*	7.2	2.9	14.9	97.5	1.2	8.3
Cc1cccc(/N=C/c2sc3ccccc3c2O)n1	28.1*	-4.3	-12.3	20.6	105.7	-22.8	16.3
COc1ccc(CCC(=O)N2c3ccccc3N=C(c3ccc(C(F)(F)F)cc3)C2C(=O)NC2CCCC2)cc1 (stereo not drawn)	-0.3	.	.	-0.7	.	.	.
Cc1ccc2[nH]c(O)c(N=NC(=O)c3ccc(NS(=O)(=O)c4cccs4)cc3)c2c1	28.9*	-0.8	-6.2	-2.0	81.8	0.6	8.7
O=C(Cc1cccs1)NCc1cccc(Br)c1	-3.9	-1.8	.	-5.8	94.4	.	.
CCOC(=O)c1ccc(-n2c(N)c(C(=O)NCc3ccco3)sc2=S)cc1	.	-4.2	-2.3	.	129.3	-19.9	.
O=C(Nc1ccc(Br)cc1)c1cc(-c2ccncc2)nc2ccccc12	29.4*	0.3	3.6	16.7	103.4	4.8	15.5
CCN(C(=O)c1cnc(OC)cc1C(F)(F)F)c1ccc(Cl)cc1Cl	4.7	-3.9	0.4	4.3	95.2	4.1	.
CCCCCCCC(=O)OCC(O)CO (stereo not drawn)	-4.1	1.1	8.6	-3.4	92.7	-1.0	.
CC(C)NC(=O)c1ccc2c3n(nc2c1)-c1ccc(Cl)cc1CO3	31.4*	-3.3	-12.0	2.6	92.2	1.6	6.5
O=C(Nc1c(-c2ccc3c(c2)OCO3)[nH][nH]c1=O)c1ccccc1	30.3*	.	.	15.1	.	.	10.8

Source: PubChem BioAssay (several laboratories)
